HSV replic up – increases HSV replication in cells | AID 1956 | maximum fold increase | 220,000 tested, 0.005% active | HSV replication augmentation in cells, fold increase; in the data active = maximum fold increase above about 1.5; inconclusive = no clear call, values can overlap the other calls; tested in PC3 cells
Dynein cargo inh – blocks dynein driven cargo transport along microtubules | 3617.4 mouse cells, GR-EGFP nuclear translocation imaging; test concentration mostly 20 µM; stimulated with dexamethasone, 1 µM; stronger effect = lower value | z-score, hits read low | 220,000 tested, 0.47% active;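 active = plate z-score of nuclear minus cytoplasmic receptor signal below a set negative limit, without overly bright fluorescence or cell loss, cut at about -3.5 in these data, passing the limit was not always enough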;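 note: z-score of nuclear minus cytoplasmic ring GR-EGFP intensity difference per well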
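Buffer or medium: tet-free medium with charcoal-stripped serum / Also added: dexamethasone agonist, 1.0 µM final, for 30 min / Timing: induction 48 h, compound 1 h, agonist 30 min / Measured by: high-content fluorescence imaging after fixation / Read-out: nuclear-to-cytoplasmic GR-EGFP distribution per well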
L major viab – inhibitors of Leishmania major promastigote growth; 200,000 tested, 9% active; inhibition, % at 10 µM; Leishmania major promastigotes, resazurin fluorescence viability; AID 1063; in the data active = inhibition above about 50%;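 note: promastigotes grown with compound for 44 hours at 28 °C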
bCat nuc transl – beta-catenin nuclear translocation modulation | HeLa beta-catenin nuclear translocation, immunofluorescence imaging | nuclear translocation activity, % at 5 µM | 190,000 tested, 0.3% active | AID 1665;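 active = nuclear translocation activity above 50% at 5 µM, with a well cell count of 50 or more; inconclusive = wells under 50 cells across six images, flagged as toxic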;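 note: per-cell ratio of nuclear to cytoplasmic median beta-catenin stain intensity; plate controls were DMSO negative control for no effect and GSK-3 inhibitor IX positive control for full effect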
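Test system: human HeLa cells, native beta-catenin. Compound dosing: 5 µM primary single dose, 0.1% DMSO, 0.02–20 µM confirmation series. Incubation: compound exposure 24 h at 37°C. Detection: beta-catenin immunostaining with DAPI counterstain, 20x imaging, 6 fields/well. Read-out basis: Nuclear/cytoplasmic beta-catenin signal ratio, % activation.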
MT stabilize HCS – microtubule stabilizers in HeLa cells; AID 2205; HeLa tubulin immunostaining HCS, 24 h; share of cells brighter than vehicle mean+2SD; % tubulin-high responders, % at 10 µM; 200,000 tested, 0.83% active;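 active = plate Z-score above 3 for both tubulin-high and condensed-nucleus cell shares, with cell loss under 80%, at 10 µM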;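 note: anti alpha tubulin signal scored within the nucleus-defined area of each cell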
Dynein confirm – dynein cargo transport inhibition, confirmation. 1,000 tested, 69% active. AID 463116. shares compounds with Dynein cargo inh. calls only at 20 µM. 3617.4 GR-EGFP nuclear translocation imaging, dexamethasone-induced;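 active = inhibition of receptor movement into the nucleus at or above a set limit in both runs, with normal cell brightness and cell count; inconclusive = limit reached in only one run, brightness and count normal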;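 note: dexamethasone at 1 µM final in well for 30 min; nuclear minus cytoplasmic GR-EGFP mean intensity difference in channel 2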
* marks the source's active call; other numbers are inactive results; i = inactive; ? = inconclusive; . = not tested or not shown; + = active, no number. A selection: hits, their analogues and other compounds. The true share with any hit is near 8.9%.

SMILES	HSV replic up	Dynein cargo inh	L major viab	bCat nuc transl	MT stabilize HCS	Dynein confirm
CCNc1ccc(Br)cc(C(=O)/C=C/c2c(Cl)cccc2Cl)c1=O	i	-5.6	100*	7	38	+
CCN1CCC(NC(=O)Nc2ccc(F)cc2)CC1	i	1.2	0	-3	5	.
COc1ccc2[nH]c(=O)c(CN(C(=O)c3ccco3)C(C)C)cc2c1	i	-0.76	.	0	.	.
Fc1ccc(CNc2nc(-c3ccco3)cc(C(F)(F)F)n2)cc1	i	-4.4*	0	0	3	i
CCN(CC)S(=O)(=O)c1ccc(N(C)C)c(NC(=O)CC(NC(C)=O)c2ccccc2)c1 (stereo unspecified)	i	-0.23	-6	-4	4	.
O=C(COc1ccc(S(=O)(=O)N2CCCC2)cc1Cl)NC1CC1	i	0.45	-1	-1	3	.
CC1(C)COC(/C=C/c2ccc([N+](=O)[O-])cc2)=N1	.	-4.1*	87*	32	18*	+
CC1=CC(=O)C(C(C)C)=CC1=NC(=O)c1ccc(C)cc1	i	-4.9*	8	-2	3	?
COc1ccc(/C=C/C(=O)c2c(O)c(OC)c3occc3c2OC)cc1	i	-4.7*	39	0	4	+
O=C(NC(=S)Nc1ccc(CN2CCOCC2)cc1)c1cccc([N+](=O)[O-])c1	i	-0.43	19	-2	2	.
CC1(C)CC(=O)C(C(c2ccc(F)cc2)C2C(=O)CC(C)(C)CC2=O)C(=O)C1	i	0.082	40	.	3	.
CC(=O)C(Cl)C(=O)Nc1ccccc1 (stereo unspecified)	i	-4.2*	3	0	5	i
COc1cc(OC)c(OC)cc1NC(=O)CC1COc2ccccc2O1 (stereo unspecified)	i	-0.02	-7	7	5	.
CN(Cc1ccccc1)C(=O)c1ccco1	i	-0.2	-13	-1	1	.
CCN(CC)c1ccc(C(=O)OCC(=O)Nc2cc3oc4ccccc4c3cc2OC)cc1	i	0.53	-3	0	6	.
Cc1ccc(S(=O)(=O)N2CCCCC2)c(C)c1NS(C)(=O)=O	i	1.3	0	-2	2	.
Cc1cc(Oc2ccc(Br)cc2)nc(SCC(=O)c2ccccc2)n1	i	-0.13	29	-2	3	.
Nc1c(NCc2ccccc2)c2ccccc2oc1=O	i	-0.86	27	.	2	.
O=C1C=CC(=O)N1CCNc1ncc(C(F)(F)F)cc1Cl	i	-5.5*	2	0	4	+
COc1ccc(NC(=O)Cc2c(Sc3ccccc3)c3ccccc3n2C)cc1	i	0.83	-2	-3	3	.
COc1cccc(F)c1C(C[N+](=O)[O-])c1c(N)n(C)c(=O)n(C)c1=O (stereo unspecified)	i	-3.6*	.	1	.	+
CCOC(=O)C(C)/C(C)=N\Nc1ccc([N+](=O)[O-])cc1[N+](=O)[O-] (stereo unspecified)	i	-0.27	2	0	1	.
CCOC(=O)/C(=C\c1cn(C)c2ccccc12)[N+](=O)[O-]	i	-3.7*	33	-2	2	+
Cc1ccc(NC(=O)c2ccc(OCc3c(C)noc3C)cc2)cc1	i	-0.31	.	-1	.	.
O=C(Oc1ccccc1C(=O)Nc1ccccc1)c1ccc(Br)c([N+](=O)[O-])c1	i	-3.9*	22	.	3	i
SMILES	HSV replic up	Dynein cargo inh	L major viab	bCat nuc transl	MT stabilize HCS	Dynein confirm
Cc1ccc(-c2csc3ncnc(SCC(N)=O)c23)cc1	i	0.69	-11	0	3	.
CCOC(=O)C1C(=O)C=C(/C=C/c2ccc(N(C)C)cc2)CC1c1ccccc1 (stereo unspecified)	?	-9.9	7	-2	7	i
O=C(CCc1nnc(-c2ccccc2)o1)c1ccc(Cl)cc1	i	-0.65	.	2	.	.
CCN(CC)c1ccc(/C=C2/SC(=O)N(C(C)C)C2=O)o1	i	-4	99*	-2	2	+
Cc1occc1-c1nnc(SCC(=O)N2CCc3ccccc32)o1	i	-4*	32	.	3	i
O=C(CC1Sc2ncnn2C1=O)Nc1ccc(Br)cc1 (stereo unspecified)	i	-3.6*	17	-2	2	i
COc1cccc(C(Nc2ccccn2)c2oc(CO)cc(=O)c2O)c1 (stereo unspecified)	i	-0.23	2	.	2	.
CCCCn1nnnc1NCc1cc(OC)c(OC)cc1OC	i	0.39	-4	-1	2	.
CC(C)N(CC(=O)Nc1ccc(Cl)cc1C(F)(F)F)C(=O)CCl	i	-7.1*	3	.	3	+
O=C(CCl)N(Cc1ccccc1)c1ccccc1	i	-5.3*	79*	5	2	+
CCCCN1C(=O)/C(=C/C=C2\N(C)c3ccccc3C2(C)C)SC1=S	.	-5	18	13	11	i
CCCNC(=O)Cn1sc2nc(C)cc(C)c2c1=O	i	-4.8*	.	0	.	i
CCC(C)C(NC(=O)OC(C)(C)C)C(=O)NCc1ccco1 (stereo unspecified)	i	-0.86	-8	-1	2	.
O=S(=O)(CCSc1nc2ccccc2o1)c1nc2ccccc2s1	i	-4.1*	98*	.	3	+
Cc1ncc(CCl)c2c1OC(C)(C)OC2	i	-4.4*	20	.	4	i
O=c1c(Cl)c(Cl)cnn1Cc1ccc(F)cc1	i	-4.9*	73*	1	2	+
Cc1ccc(/C=C/C(=O)Nc2ccc(Oc3ccccc3)cc2)o1	i	-3.6*	8	2	4	i
N#C/C(=C/c1ccc(N2CCCCCC2)o1)c1ccc(F)cc1	i	-3.8	27	.	7	i
Cc1cccc(NC(=S)NC(=O)/C=C/c2ccccc2)n1	i	3	-7	-3	3	.
Cc1ccc(C(=O)/C=C\C(=O)c2ccc(C)cc2)cc1	i	-7.2*	100*	-1	2	+
CCOC(=O)c1sc(-c2cccc(C(F)(F)F)c2)nc1O	i	-0.85	.	0	.	.
COc1ccc(OC)c(/C=N/NC(=O)c2ccc3nc[nH]c3c2)c1	i	-0.89	.	-5	.	.
CCc1sc(C(C2C(=O)CC(C)(C)CC2=O)C2C(=O)CC(C)(C)CC2=O)cc1[N+](=O)[O-]	i	-5.2*	24	2	2	i
COc1cccc(C2=CC(c3cccc(OC)c3OC(F)F)n3nnnc3N2)c1 (stereo unspecified)	i	-0.52	2	0	4	.
N#C/C(=C/c1ccc(N2CCCCC2)o1)C(=O)Nc1ccc2ccccc2c1	.	-4*	16	6	3	+
CCOC(=O)/C(C#N)=C/c1cn(CCOc2ccccc2)c2ccccc12	i	-0.44	1	1	3	.
COc1ccc(/C=N/N2CCOCC2)cc1Cn1nc(C)c([N+](=O)[O-])c1C	i	-0.15	.	-1	.	.
